Hits are enriched below; roughly 4.6% of the tested compounds scored in any of these assays.
TAAR1 antagonist: human TAAR1 antagonists, primary screen, Fluo-8 calcium fluorescence, CHO RD-HGA16 cells. Trace amine-associated receptor 1 (Homo sapiens), Q96RJ0. antagonist. inhibition, % at 3 µM. 360,000 tested, 1.5% active. AID 624466, 2012;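 active = inhibition above a per-plate cutoff, the mean inhibition of test compounds on that plate plus 3 SD, cut at about 49% in these data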;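 also: 0% = DMSO plus EC80 beta-PEA response and 100% = DMSO alone without agonist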
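Test system – hTAAR1-expressing CHO RD-HGA16 cells, Gα16-coupled · Also added – β-PEA at EC80 concentration, post-compound challenge · Compound – 3 µM, single point · Incubation – dye loading 75 min at 37 °C, then 30 min room temperature · Measured by – Fluo-8 intracellular calcium dye fluorescence, real-time kinetic reads · Benchmarks – vehicle and agonist controls · Replicates – singlicate, one well per test compound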
TAAR1 ag: human TAAR1 agonists, primary screen, Fluo-8 calcium fluorescence, CHO RD-HGA16 cells. vehicle wells 0%, saturating PEA agonist 100%. activation, % at 3 µM. 360,000 tested, 0.99% active. Trace amine-associated receptor 1 (Homo sapiens), Q96RJ0. AID 624467, 2012;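 active = activation above the mean activation of all test compounds in the run plus 3 SD, cut at about 38% in these data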
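Test system: RD-HGA16 (CHO) cells co-expressing Gα16 and hTAAR1 | Doses: Single dose, 3 µM | Schedule: 17-24 h seeding, 75 min 37 °C dye, 30 min RT | Evaluation: % activation from peak over basal fluorescence ratio, DMSO-to-PEA scaled | Technique: Kinetic Fluo-8 calcium fluorescence | Benchmarks: Low control DMSO, high control PEA (EC100)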
OX1R antag-1: OX1R (HCRTR1) antagonists, primary screen, fluorescence, CHO/OX1R cells, Fluo-8 calcium, orexin A; Orexin/Hypocretin receptor type 1 (Homo sapiens), O43613; Fluo-8 calcium fluorescence; inhibition, % at 5 µM; 330,000 tested, 0.43% active; AID 434989, 2010;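 active = inhibition above its plate's threshold, mean inhibition of all tested compounds on the plate plus 3 SD, cut at about 37% in these data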;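 also: 0% = orexin A challenge wells and 100% = SB-334867-A antagonist wells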
CHO parental Ca: ATP-evoked calcium signal inhibitors, parental CHO, primary screen, counter-screen for OX1R antagonist project, cell-based, fluorescence, Fluo-8 calcium dye; inhibition, % at 5.6 µM; 330,000 tested, 0.63% active; parental CHO-K1, ATP-induced calcium, Fluo-8 fluorescence;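 active = inhibition above that plate's mean sample inhibition plus 3 SD, cut at about 26% in these data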;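 also: 0% = ATP-challenged DMSO wells and 100% = DMSO wells without ATP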
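Assay system: untransfected parental CHO cell line. Also added: ATP agonist challenge. Dosing: one dose, 5.6 µM nominal. Measured by: Fluo-8 fluorescence. Read-out: % inhibition. Benchmarks: ATP wells versus no-ATP DMSO wells. Repeats: no replicates.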
OX1R antag-2: antagonists of human orexin 1 receptor (OX1R); AID 485270, 2010; 330,000 tested, 1.8% active; OX1R-expressing cells, FRET antagonist read-out; Orexin/Hypocretin receptor type 1 (Homo sapiens), O43613; inhibition, % at 6.6 µM; in the data active = inhibition mostly above about 38%, no sharp cut-off; inactive = mostly below about 40%;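 also: 0% = agonist challenge alone and 100% = reference antagonist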
GPR7 antagonist: GPR7 receptor antagonists, primary screen, cell-based, fluorescence, single concentration | GPR7-expressing cells, fluorescence antagonist assay | inhibition, % at 4.4 µM | 290,000 tested, 1.1% active | AID 1861, 2009; in the data active = inhibition above about 16%, passing the limit was not always enough;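 also: cells stimulated with the agonist NPW; 0% = agonist with vehicle and 100% = vehicle without agonist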
Target sequence (P48145 whole entry, looked up): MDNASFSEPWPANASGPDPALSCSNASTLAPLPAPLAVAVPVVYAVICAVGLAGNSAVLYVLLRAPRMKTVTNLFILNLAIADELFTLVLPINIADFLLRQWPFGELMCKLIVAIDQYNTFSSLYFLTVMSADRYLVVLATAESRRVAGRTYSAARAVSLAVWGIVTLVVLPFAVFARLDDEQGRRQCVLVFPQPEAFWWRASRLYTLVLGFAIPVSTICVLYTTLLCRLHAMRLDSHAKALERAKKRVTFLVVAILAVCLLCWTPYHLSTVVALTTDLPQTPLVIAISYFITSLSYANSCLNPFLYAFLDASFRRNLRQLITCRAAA
Numbers without * were called inactive.

Results for COc1cc(SC#N)ccc1N=Cc1c(C)[nH]n(-c2ccc(Cl)cc2)c1=O ?
TAAR1 antagonist: 13; TAAR1 ag: 1; OX1R antag-1: 30; CHO parental Ca: 18; OX1R antag-2: 17; GPR7 antagonist: -7

How did C=CCn1c(-c2cccs2)nc2nc3ccccc3nc21 do in these assays?
TAAR1 antagonist: 15; TAAR1 ag: 11; OX1R antag-1: -13; CHO parental Ca: -20; OX1R antag-2: 72*; GPR7 antagonist: -16

How did O=C(C(=O)N1CCN(C(=O)c2ccco2)CC1)c1cc2ccccc2o1 do in these assays?
TAAR1 antagonist: -13; TAAR1 ag: 0

What do the screens show for `[N-]=[N+]=NC(c1ccccc1)C(NC(=O)c1cc(C(F)(F)F)cc(C(F)(F)F)c1)c1ccccc1` (stereo unspecified)?
TAAR1 antagonist: 41; TAAR1 ag: 10

Results for COCCN1C(=O)CSCC1(C)C(=O)NC(C)C (stereo unspecified) ?
TAAR1 antagonist: -7; TAAR1 ag: 1

What do the screens show for `Cn1ncc2c(Nc3ccc(Cl)c(Cl)c3)ncnc21`?
TAAR1 antagonist: 14; TAAR1 ag: 37; OX1R antag-1: 8; CHO parental Ca: -12; OX1R antag-2: 65*; GPR7 antagonist: 13

How did COc1ccc(/C=C/C(=O)NC(=S)Nc2cc([N+](=O)[O-])ccc2O)cc1OC do in these assays?
TAAR1 antagonist: 14; TAAR1 ag: 8; OX1R antag-1: -6; CHO parental Ca: -19; OX1R antag-2: 60*; GPR7 antagonist: -2

Results for CN(CC(=O)NCCc1ccc(S(N)(=O)=O)cc1)Cc1ccc(Cl)cc1Cl ?
TAAR1 antagonist: 2; TAAR1 ag: 6; OX1R antag-1: -32; CHO parental Ca: -14; OX1R antag-2: 6; GPR7 antagonist: 2

What do the screens show for `Cc1cc(NC(=O)c2c(F)cccc2Cl)n(-c2nc3ccccc3[nH]2)n1`?
TAAR1 antagonist: 50*; TAAR1 ag: 6; OX1R antag-1: -18; CHO parental Ca: -4; OX1R antag-2: 28; GPR7 antagonist: -3

What do the screens show for `COc1ccc(NC(=O)CSCC(=O)Nc2ccccc2N2CCCCC2)cc1`?
TAAR1 antagonist: 25; TAAR1 ag: 4; OX1R antag-1: -8; CHO parental Ca: -30; OX1R antag-2: 36*

How did COc1ccc(N2CCN(S(=O)(=O)c3ccc4c(c3)CCCC4)CC2)c([N+](=O)[O-])c1 do in these assays?
TAAR1 antagonist: 18; TAAR1 ag: 0; OX1R antag-1: 36; CHO parental Ca: 6; OX1R antag-2: 37*; GPR7 antagonist: 8

What do the screens show for `CN(C[C@H](Cc1ccccc1)N(C[C@@H](Cc1cccc2ccccc12)N(CCc1ccccc1)N=O)N=O)N=O`?
TAAR1 antagonist: 7; TAAR1 ag: 41*; OX1R antag-1: -10; CHO parental Ca: -17; OX1R antag-2: 37; GPR7 antagonist: -14

How did COCCN(CCOC)C(=O)COC(=O)c1cc([N+](=O)[O-])ccc1Cl do in these assays?
TAAR1 antagonist: -27; TAAR1 ag: 1; OX1R antag-1: -4; CHO parental Ca: -11; OX1R antag-2: 48*; GPR7 antagonist: -12

Results for CCCc1nc2ccccc2n1C(C(=O)NC(C)(C)C)C1CC1 (stereo unspecified) ?
TAAR1 antagonist: -3; TAAR1 ag: 0

How did COc1ccc(OCCSc2nnc(CCNC(=O)c3ccc(Cl)c(Cl)c3)n2C)cc1 do in these assays?
TAAR1 antagonist: -4; TAAR1 ag: 14; OX1R antag-1: 7; CHO parental Ca: -27; OX1R antag-2: 24; GPR7 antagonist: -4
